High-throughput results from PubChem.
T cruzi growth-1: T. cruzi intracellular proliferation inhibitors, primary screen, cell-based, beta-gal Tulahuen parasites, NIH3T3 host, luminescence; inhibition, % at 8.34 µM; 77,000 tested, 5.9% active; T. cruzi beta-gal in NIH3T3, GalScreen luminescence, 90 h;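 active means mean inhibition above about 93%, with at least 55% of replicates each passing it, limit read from the data, passing the limit was not always enough; inconclusive means only one of those two conditions holds; inactive means neither condition holds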
GASC1 inh: inhibitors of GASC-1 (KDM4C) histone demethylase, primary screen, biochemical, single concentration HTS; GST-KDM4C 2-372, H3K9me3 peptide, LANCE TR-FRET; Lysine-specific demethylase 4C (Homo sapiens), Q9H3R0; inhibition, % at 12.5 µM; AID 720574, 2013; 96,000 tested, 0.15% active;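 active means mean replicate inhibition above about 25%, with at least 55% of replicates also reaching it, limit read from the data, passing the limit was not always enough; inconclusive means only one of those two conditions met; inactive means neither condition met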
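System: N-terminal GST-fused human GASC-1 (KDM4C) fragment, residues 2-372; amount: enzyme final amount 10 nM; incubation: reaction 30 min RT, detection step 1 h RT; medium: HEPES buffer, pH 7.5, plus ascorbate; technique: LANCE TR-FRET, Eu antibody, ULight-streptavidin, EDTA, ex 340 nm, em 618/671 nm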
IDH1 R132H inh: inhibitors of IDH1 R132H reductase, primary screen, biochemical, plate reader, single point; Isocitrate dehydrogenase [NADP] cytoplasmic (Homo sapiens), O75874; diaphorase/resazurin fluorescence, 60 min; inhibition, % at 10 µM; 70,000 tested, 0.18% active; AID 624101, 2012; in the data active means inhibition above about 34%; inconclusive means no clear call, values can overlap the other calls; inactive means below about 11%;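 further: 0% = DMSO and 100% = no enzyme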
Target sequence (O75874 whole entry R132H): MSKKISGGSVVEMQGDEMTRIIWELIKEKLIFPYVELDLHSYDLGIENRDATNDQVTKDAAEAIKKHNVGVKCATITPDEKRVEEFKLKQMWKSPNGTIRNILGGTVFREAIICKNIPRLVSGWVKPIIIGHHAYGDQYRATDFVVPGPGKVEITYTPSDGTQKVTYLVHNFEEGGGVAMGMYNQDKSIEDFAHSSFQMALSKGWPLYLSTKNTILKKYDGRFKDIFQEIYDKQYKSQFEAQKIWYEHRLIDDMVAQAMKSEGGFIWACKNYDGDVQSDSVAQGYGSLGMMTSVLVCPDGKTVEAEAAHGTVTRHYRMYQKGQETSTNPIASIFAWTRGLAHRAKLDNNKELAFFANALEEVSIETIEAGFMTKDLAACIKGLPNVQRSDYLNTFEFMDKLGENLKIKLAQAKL
Pf Dd2 growth: P. falciparum Dd2 growth inhibitors, primary screen, SYBR Green fluorescence, single dose replicates; AID 1159554, 2015; 72 h; active compounds read low; activity change, % at 10 µM; 94,000 tested, 2.3% active; in the data active means activity change below about -80%; inconclusive means no clear call, values can overlap the other calls
T cruzi growth-2: T. cruzi intracellular proliferation inhibitors, confirmation, cell-based, NIH3T3 host, beta-gal parasite, luminescence, cherry-pick; shares compounds with T cruzi growth-1; T. cruzi beta-gal in NIH3T3, GalScreen luminescence, 90 h; inhibition, % at 8.35 µM; 5,600 tested, 72% active; AID 651739, 2012;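 active means mean replicate inhibition above about 95% and at least 55% of replicates individually reaching it, limit read from the data; inconclusive means only one of the two criteria is met; inactive means neither criterion is met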
T cruzi growth-3: inhibitors of intracellular T. cruzi replication, confirmation, NIH3T3 host cells, beta-gal parasites, cherry-pick, set 2; shares compounds with T cruzi growth-1; T. cruzi beta-gal in NIH3T3, GalScreen luminescence, 90 h; inhibition, % at 2.09 µM; 5,600 tested, 21% active;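 active means mean inhibition above about 95%, with at least 55% of replicates also reaching it, limit read from the data; inconclusive means meets just one of the two conditions; inactive means meets neither condition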;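 further: plate controls were neutral control median for no effect and positive control median for full effect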
NIH3T3 tox: cytotoxicity in mouse NIH/3T3 fibroblasts, confirmation, cytotoxicity control for T. cruzi proliferation inhibitor project, cell-based, cherry-pick, single point | shares compounds with T cruzi growth-1 | NIH/3T3 viability, CellTiter-Glo ATP luminescence, 90 h | cytotoxicity (signal decrease), % at 8.35 µM | 5,600 tested, 14% active | AID 651742, 2012;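 active means mean signal decrease across replicates above about 35% based on untreated-well scatter, with enough replicates individually passing, limit read from the data; inconclusive means no rule stated though some were filed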;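 further: 0% = median of neutral control wells and 100% = median of positive control wells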
3T3 cytotox 2: NIH/3T3 fibroblast cytotoxicity, confirmation, cytotoxicity control, cell-based, cherry-pick, single point, set 2; shares compounds with T cruzi growth-1; NIH/3T3 viability, CellTiter-Glo ATP luminescence, 90 h; inhibition, % at 24.9 µM; 5,600 tested, 56% active; AID 651744, 2012;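 active means mean loss of cell viability signal at or above a set limit, and enough replicates individually reaching it; inconclusive means meets only the mean limit or only the replicate share; inactive means meets neither condition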;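 further: 0% = median of neutral control wells and 100% = median of positive control wells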
Active calls of the source: *; ? = inconclusive; nt = no result given. Sampled rows, rich in hits. Any-hit rate of the full collection: about 5.9%.

SMILES	T cruzi growth-1	GASC1 inh	IDH1 R132H inh	Pf Dd2 growth	T cruzi growth-2	T cruzi growth-3	NIH3T3 tox	3T3 cytotox 2
C[C@@H]1CN([C@H](C)CO)S(=O)(=O)c2ccc(C#CCN(C)C)cc2O[C@H]1CN(C)C(=O)C1CC1	89*	0	nt	-12	?	80	-11	-2
CCS(=O)(=O)N1CC2(CN(Cc3ccc(F)cc3)[C@@H](CO)c3c2c2ccc(OC)cc2n3C)C1	nt	nt	nt	0	nt	nt	nt	nt
C[C@H]1CN([C@@H](C)CO)C(=O)Cc2cc(NC(=O)Cc3ccccc3)ccc2O[C@@H]1CN(C)Cc1ccc(C(F)(F)F)cc1	120*	13	0	-27	112*	92	-5	98*
C[C@@H]1CN([C@@H](C)CO)C(=O)Cc2cc(NC(=O)Nc3cccc4ccccc34)ccc2O[C@H]1CN(C)Cc1ccc(-c2ccccc2)cc1	107*	-5	0	-43	102*	106*	11	6
CN1C(=O)c2cc(NC(=O)c3cccc(Cl)c3)ccc2OC[C@H]2O[C@H](CC(=O)NC3CCCCC3)CC[C@H]21	82	1	nt	-23	nt	nt	nt	nt
C[C@@H]1CCCCO[C@@H](CN(C)Cc2ccccc2)[C@H](C)CN([C@H](C)CO)C(=O)c2cc(NC(=O)Nc3ccccc3)ccc2O1	103*	0	-4	-76	106*	70	8	105*
C[C@H]1CCCCO[C@H](CN(C)C(=O)c2ccncc2)[C@@H](C)CN([C@@H](C)CO)C(=O)c2cc(NC(=O)c3ccccc3)ccc2O1	100*	0	nt	-7	51	11	-4	-8
CCCC#Cc1ccc2c(c1)O[C@H](CN(C)C(=O)CC1CC1)[C@@H](C)CN([C@@H](C)CO)S2(=O)=O	111*	-1	-4	-46	104*	70	8	48*
C[C@H](CO)N1C[C@H](C)[C@H](CN(C)S(=O)(=O)c2ccccc2)Oc2ccc(NC(=O)C3CCCCC3)cc2CC1=O	29	-1	2	-16	nt	nt	nt	nt
C[C@@H]1CCCCO[C@H](CN(C)Cc2ccc(Cl)c(Cl)c2)[C@@H](C)CN([C@H](C)CO)C(=O)c2cc(NS(=O)(=O)c3cccs3)ccc2O1	116*	0	nt	-21	105*	2	9	57*
CN1C(=O)c2cc(NC(=O)c3cnccn3)ccc2OC[C@H]2O[C@@H](CC(=O)N[C@@H]3CCN(Cc4ccccc4)C3)CC[C@@H]21	nt	3	nt	-3	nt	nt	nt	nt
CN(C)CC(=O)N1CC[C@@H]2[C@H]1c1cc(-c3ccccc3F)ccc1N(C)[C@@H]2CO	113*	2	nt	-16	102*	19	-8	24*
C[C@@H]1CN([C@H](C)CO)C(=O)c2cccc(NC(=O)C3CC3)c2O[C@@H]1CN(C)C(=O)Nc1ccc(F)cc1	26	1	nt	-24	nt	nt	nt	nt
COc1ccccc1NC(=O)N1CCCCN2[C@H](CO)[C@@H](c3ccc(C#Cc4ccccc4)cc3)[C@H]2C1	112*	-2	nt	-73	102*	102*	119*	105*
CCS(=O)(=O)Nc1ccc2c(c1)C(=O)N(C)[C@H]1CC[C@H](CC(=O)N3CCN(C)CC3)O[C@H]1CO2	55	2	nt	8	nt	nt	nt	nt
COCC#Cc1ccc2c(c1)O[C@@H](CN(C)CC1CCCC1)[C@H](C)CN([C@@H](C)CO)S2(=O)=O	106*	-1	0	?	96*	46	21	104*
C[C@@H]1CN([C@@H](C)CO)C(=O)c2cc(C#Cc3ccncc3)cnc2O[C@@H]1CN(C)C(=O)c1ccccc1F	nt	1	13	14	nt	nt	nt	nt
O=C(C[C@@H]1CC[C@H]2[C@@H](COC[C@@H](O)CN2Cc2ccc(Cl)cc2)O1)NCc1cccc(F)c1	nt	2	nt	0	nt	nt	nt	nt
CN1C[C@@H](O)COC[C@H]2O[C@@H](CC(=O)N3CCN(c4ccccc4)CC3)CC[C@@H]21	21	-1	nt	-20	nt	nt	nt	nt
CN1c2ccc(-c3ccccc3)cc2[C@H]2[C@H](CCN2C(=O)Cc2ccccn2)[C@@H]1CO	113*	3	nt	-3	103*	59	-41	-11
C[C@H](CO)N1C[C@H](C)[C@H](CN(C)C(=O)Nc2ccccc2)Oc2ccc(NC(=O)Cc3cn(C)c4ccccc34)cc2CC1=O	5	-1	nt	-22	nt	nt	nt	nt
O=C(NCC[C@H]1CC[C@@H](NC(=O)C2CCC2)[C@H](CO)O1)Nc1ccc(Cl)cc1	nt	7	0	20	nt	nt	nt	nt
Cc1ccc(S(=O)(=O)Nc2ccc3c(c2)C(=O)N([C@H](C)CO)C[C@H](C)[C@H](CN(C)C(=O)NC2CCCCC2)OCCCC[C@H](C)O3)cc1	118*	-3	nt	-42	105*	27	-31	7
C[C@@H]1CCCCO[C@@H](CN(C)Cc2ccc(C(F)(F)F)cc2)[C@H](C)CN([C@H](C)CO)C(=O)c2cc(NC(=O)Nc3ccc4c(c3)OCO4)ccc2O1	79	-1	nt	-6	nt	nt	nt	nt
O=C(Nc1ccccc1)N1CCCCN2[C@H](C1)[C@@H](c1ccc(-c3ccccc3F)cc1)[C@@H]2CO	73	-1	nt	-11	nt	nt	nt	nt
CO[C@H](CN(C)S(=O)(=O)c1ccc(Cl)cc1)[C@H](C)CN(Cc1ccccc1Cl)[C@@H](C)CO	77	1	-1	-25	nt	nt	nt	nt
CC(C)NC(=O)N1C[C@@H]2[C@H](c3ccccc31)[C@H](CO)N2C(=O)Nc1cccc(F)c1	15	0	nt	3	nt	nt	nt	nt
C[C@H]1CN([C@@H](C)CO)S(=O)(=O)c2ccc(Br)cc2O[C@H]1CN(C)S(=O)(=O)c1ccc(F)cc1	106*	-4	-6	-9	106*	9	16	?
